Molecules are shown by their SMILES.

The Ki is a measure of affinity in units of concentration, obtained from inhibition or displacement. Lower therefore signals tighter binding. A word on the inhibition: it is the change of the read-out against control, counted positive when it falls. Low readings indicate a response near the control, high ones a response far below the control.

One test has as its target Human immunodeficiency virus type 1 protease (Human immunodeficiency virus 1, UniProt Q72874). Nature of the test: Inhibition of HIV1 protease. An outline of the steps:
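HIV-1 protease (SF-2-WTQ7K-Pr construct for the isolated inhibitors) at 20 µg/mL with 50 µM fluorogenic substrate Abz-Thr-Ile-Nle/Phe-(p-NO2)Gln-Arg-NH2, in 0.1 M MES, 0.2 M NaCl, pH 5.25, 5% (v/v) glycerol. Crude mixtures were screened at 5 µM as percent inhibition.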
`Cc1ccc(C)c(N2CCN(Cc3nnn([C@@H](Cc4ccccc4)[C@H](Cc4ccccc4)NC(=O)OC4CCCC4)c3[Si](C)(C)C)CC2)c1` had a Ki of over 2.5 µM.

A further test concerns the target Human immunodeficiency virus type 1 protease (Human immunodeficiency virus 1) (UniProt Q72874). Nature of the test: Inhibition of HIV1 protease at 5 uM. The gist of the method: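 Crude click-reaction DMSO mixtures (azide-alkyne, CuSO4 with copper turning, 1:1 tBuOH/H2O, 50 °C, 5 days) diluted to 5 µM in 0.1 M MES, 0.2 M NaCl, pH 5.25, 5% glycerol; HIV-1 protease 20 µg/mL plus fluorogenic substrate 50 µM added; fluorescence read directly in microplate; percent inhibition; TL-3 100 nM positive control.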
`Cc1ccc(Cl)cc1N1CCN(Cc2cn([C@@H](Cc3ccccc3)[C@H](Cc3ccccc3)NC(=O)C3CCCC3)nn2)CC1` yielded an inhibition of 28%.

Regarding `Cc1ccc(Cl)cc1N1CCN(Cc2cn([C@@H](Cc3ccccc3)[C@H](Cc3ccccc3)NC(=O)OCC3CCCO3)nn2)CC1` (some centres undefined), the inhibition was found to be 41%.

`O=C(N[C@@H](Cc1ccccc1)[C@H](Cc1ccccc1)n1cc(CN2CCN(c3cccc(Cl)c3)CC2)nn1)OC1CCCC1` registered an inhibition of 93%.

The compound `Cc1ccc(Cl)cc1N1CCN(Cc2cn([C@@H](Cc3ccccc3)[C@H](Cc3ccccc3)NC(=O)OCC(C)C)nn2)CC1` displayed an inhibition of 73%.

Compound `O=C(N[C@@H](Cc1ccccc1)[C@H](Cc1ccccc1)n1cc(CN2CCN(C3CCCCC3)CC2)nn1)OC1CCCC1` returned an inhibition of 22%.

With `O=C(N[C@@H](Cc1ccccc1)[C@H](Cc1ccccc1)n1cc(CN2CCN(c3ccncc3)CC2)nn1)OC1CCCC1`, the inhibition was determined as 12%.

For `O=C(N[C@@H](Cc1ccccc1)[C@H](Cc1ccccc1)n1cc(CN2CCC(Cc3ccccc3)CC2)nn1)OC1CCCC1`, the inhibition amounted to 70%.

As to `O=C(N[C@@H](Cc1ccccc1)[C@H](Cc1ccccc1)n1cc(CN2CCN(c3ccc(F)cc3F)CC2)nn1)OC1CCCC1`, the inhibition came to 81%.

`Cc1ccc(Cl)cc1N1CCN(Cc2cn([C@@H](Cc3ccccc3)[C@H](Cc3ccccc3)NC(=O)OC3CCC3)nn2)CC1` returned an inhibition of 75%.

The compound `Cc1ccccc1N1CCN(Cc2cn([C@@H](Cc3ccccc3)[C@H](Cc3ccccc3)NC(=O)OC3CCCC3)nn2)CC1` returned an inhibition of 80%.

Consider `CC(C)(C)OC(=O)N1CCN(Cc2cn([C@@H](Cc3ccccc3)[C@H](Cc3ccccc3)NC(=O)OC3CCCC3)nn2)CC1`, for which the inhibition stood at 51%.

`O=C(N[C@@H](Cc1ccccc1)[C@H](Cc1ccccc1)n1cc(CN2CCN(c3ccc(C(F)(F)F)cc3)CC2)nn1)OC1CCCC1` returned an inhibition of 48%.

In turn, `O=C(N[C@@H](Cc1ccccc1)[C@H](Cc1ccccc1)n1cc(CN2CCN(c3cccc(O)c3)CC2)nn1)OC1CCCC1` had an inhibition of 85%.

`O=C(N[C@@H](Cc1ccccc1)[C@H](Cc1ccccc1)n1cc(CN2CCC(O)(c3cccc(C(F)(F)F)c3)CC2)nn1)OC1CCCC1` came in with an inhibition of 34%.

Regarding `CCOC(=O)N1CCN(Cc2cn([C@@H](Cc3ccccc3)[C@H](Cc3ccccc3)NC(=O)OC3CCCC3)nn2)CC1`, the inhibition was 27%.

The compound `O=C(N[C@@H](Cc1ccccc1)[C@H](Cc1ccccc1)n1cc(CN2CCN(c3ccccn3)CC2)nn1)OC1CCCC1` yielded an inhibition of 36%.

Consider `O=C(N[C@@H](Cc1ccccc1)[C@H](Cc1ccccc1)n1cc(CN2CCC(c3ccccc3)CC2)nn1)OC1CCCC1`, for which the inhibition came out at 67%.

`O=C(N[C@@H](Cc1ccccc1)[C@H](Cc1ccccc1)n1cc(CN2CCCC(c3ccccc3)C2)nn1)OC1CCCC1` (some centres undefined) yielded an inhibition of 28%.

The compound `O=C(N[C@@H](Cc1ccccc1)[C@H](Cc1ccccc1)n1cc(CN2CCN(c3ccccc3)CC2)nn1)OC1CCCC1` came in with an inhibition of 82%.

As for `O=C(N[C@@H](Cc1ccccc1)[C@H](Cc1ccccc1)n1cc(CN2CCN(c3ccc(F)cc3)CC2)nn1)OC1CCCC1`, the inhibition is 64%.

Regarding `Cc1cccc(N2CCN(Cc3cn([C@@H](Cc4ccccc4)[C@H](Cc4ccccc4)NC(=O)OC4CCCC4)nn3)CC2)c1`, the inhibition was 87%.

`O=C(N[C@@H](Cc1ccccc1)[C@H](Cc1ccccc1)n1cc(CN2CCC3(CC2)C(=O)NCN3c2ccccc2)nn1)OC1CCCC1`: the inhibition is 17%.

For the compound `Cc1ccc(Cl)cc1N1CCN(Cc2cn([C@@H](Cc3ccccc3)[C@H](Cc3ccccc3)NC(=O)OCc3ccccc3)nn2)CC1`, the inhibition stood at 29%.

Regarding `O=C(N[C@@H](Cc1ccccc1)[C@H](Cc1ccccc1)n1cc(CN2CCN(c3ncccn3)CC2)nn1)OC1CCCC1`, the inhibition was determined as 25%.

`O=C(N[C@@H](Cc1ccccc1)[C@H](Cc1ccccc1)n1cc(CN2CCN(c3cc(Cl)cc(Cl)c3)CC2)nn1)OC1CCCC1` came in with an inhibition of 89%.

The compound `Cc1ccc(Cl)cc1N1CCN(Cc2cn([C@@H](Cc3ccccc3)[C@H](Cc3ccccc3)NC(=O)NC3CCCC3)nn2)CC1` showed an inhibition of 19%.

In the case of `Cc1cccc(N2CCN(Cc3cn([C@@H](Cc4ccccc4)[C@H](Cc4ccccc4)NC(=O)OC4CCCC4)nn3)CC2C)c1` (some centres undefined), the inhibition was 55%.

Compound `Cc1ccc(Cl)cc1N1CCN(Cc2cn([C@@H](Cc3ccccc3)[C@H](Cc3ccccc3)NC(=O)Oc3ccccc3)nn2)CC1` showed an inhibition of 31%.

The compound `COC(=O)N[C@@H](Cc1ccccc1)[C@H](Cc1ccccc1)n1cc(CN2CCN(c3cc(Cl)ccc3C)CC2)nn1` came in with an inhibition of 25%.

In turn, `Cc1ccc(Cl)cc1N1CCN(Cc2cn([C@@H](Cc3ccccc3)[C@H](Cc3ccccc3)NC(=O)O[C@H]3CCOC3)nn2)CC1` yielded an inhibition of 85%.

The compound `O=C(N[C@@H](Cc1ccccc1)[C@H](Cc1ccccc1)n1cc(CN2CC=C(c3ccc(Cl)cc3)CC2)nn1)OC1CCCC1` came in with an inhibition of 58%.

`O=C(N[C@@H](Cc1ccccc1)[C@H](Cc1ccccc1)n1cc(CN2CCC(O)(c3ccc(Cl)c(C(F)(F)F)c3)CC2)nn1)OC1CCCC1` came in with an inhibition of 48%.

In turn, `Cc1ccc(Cl)cc1N1CCN(Cc2cn([C@@H](Cc3ccccc3)[C@H](Cc3ccccc3)NC(=O)Nc3ccc(F)cc3)nn2)CC1` showed an inhibition of 30%.

`O=C(N[C@@H](Cc1ccccc1)[C@H](Cc1ccccc1)n1cc(CN2CCC(O)(c3ccc(Cl)cc3)CC2)nn1)OC1CCCC1` returned an inhibition of 26%.

With `O=C(N[C@@H](Cc1ccccc1)[C@H](Cc1ccccc1)n1cc(CN2CCN(c3ccc(Cl)cc3)CC2)nn1)OC1CCCC1`, the inhibition was 77%.

Compound `Cc1ccc(Cl)cc1N1CCN(Cc2cn([C@@H](Cc3ccccc3)[C@H](Cc3ccccc3)NC(=O)NC3CCCCC3)nn2)CC1` displayed an inhibition of 15%.

In turn, `Cc1ccc(Cl)cc1N1CCN(Cc2cn([C@@H](Cc3ccccc3)[C@H](Cc3ccccc3)NC(=O)OCC3CCCC3)nn2)CC1` returned an inhibition of 76%.

On to `O=C(N[C@@H](Cc1ccccc1)[C@H](Cc1ccccc1)n1cc(CN2CCN(c3cnccn3)CC2)nn1)OC1CCCC1`, for which the inhibition worked out at 14%.

Regarding `O=C(N[C@@H](Cc1ccccc1)[C@H](Cc1ccccc1)n1cc(CN2CCN(Cc3ccc4c(c3)OCO4)CC2)nn1)OC1CCCC1`, the inhibition amounted to 29%.

Compound `O=C(N[C@@H](Cc1ccccc1)[C@H](Cc1ccccc1)n1cc(CN2CCN(c3ccccc3Cl)CC2)nn1)OC1CCCC1` came in with an inhibition of 76%.

`CCOC(=O)N[C@@H](Cc1ccccc1)[C@H](Cc1ccccc1)n1cc(CN2CCN(c3cc(Cl)ccc3C)CC2)nn1` came in with an inhibition of 41%.

`O=C(N[C@@H](Cc1ccccc1)[C@H](Cc1ccccc1)n1cc(CN2CCN(c3ccc(Cl)c(Cl)c3)CC2)nn1)OC1CCCC1` displayed an inhibition of 86%.

Regarding `Cc1ccc(Cl)cc1N1CCN(Cc2cn([C@@H](Cc3ccccc3)[C@H](Cc3ccccc3)NC(=O)OCC3CCCCC3)nn2)CC1`, the inhibition was 53%.

Compound `Cc1ccc(Cl)cc1N1CCN(Cc2cn([C@@H](Cc3ccccc3)[C@H](Cc3ccccc3)NC(=O)OC3CCCCC3)nn2)CC1` yielded an inhibition of 66%.

`O=C(N[C@@H](Cc1ccccc1)[C@H](Cc1ccccc1)n1cc(CN2CCC(O)(c3ccccc3)CC2)nn1)OC1CCCC1`: the inhibition stood at 20%.

With `O=C(N[C@@H](Cc1ccccc1)[C@H](Cc1ccccc1)n1cc(CN2CCC(n3c(=O)[nH]c4ccccc43)CC2)nn1)OC1CCCC1`, the inhibition was found to be 23%.

`CCN1CCN(Cc2cn([C@@H](Cc3ccccc3)[C@H](Cc3ccccc3)NC(=O)OC3CCCC3)nn2)CC1` yielded an inhibition of 26%.

Take `O=C(N[C@@H](Cc1ccccc1)[C@H](Cc1ccccc1)n1cc(CN2CCN(C(=O)OCc3ccccc3)CC2)nn1)OC1CCCC1`: the inhibition amounted to 35%.

`Cc1c(Cl)cccc1N1CCN(Cc2cn([C@@H](Cc3ccccc3)[C@H](Cc3ccccc3)NC(=O)OC3CCCC3)nn2)CC1` had an inhibition of 86%.

For the compound `Cc1ccc(Cl)cc1N1CCN(Cc2cn([C@@H](Cc3ccccc3)[C@H](Cc3ccccc3)NC(=O)C3CCCCC3)nn2)CC1`, the inhibition is 17%.

In the case of `COc1ccccc1N1CCN(Cc2cn([C@@H](Cc3ccccc3)[C@H](Cc3ccccc3)NC(=O)OC3CCCC3)nn2)CC1`, the inhibition amounted to 38%.

In turn, `O=C(N[C@@H](Cc1ccccc1)[C@H](Cc1ccccc1)n1cc(CN2CCN(c3cccc(C(F)(F)F)c3)CC2)nn1)OC1CCCC1` (stereo in doubt; (S,S)-11s) returned an inhibition of 86%.

In turn, `O=C(N[C@@H](Cc1ccccc1)[C@H](Cc1ccccc1)n1cc(CN2CCN(c3cccc(C(F)(F)F)c3)CC2)nn1)OC1CCCC1` (stereo in doubt; (S,S)-7d) showed an inhibition of 87%.

`Cc1ccc(Cl)cc1N1CCN(Cc2cn([C@@H](Cc3ccccc3)[C@H](Cc3ccccc3)NC(=O)NC(C)C)nn2)CC1` had an inhibition of 19%.

With `Cc1ccc(Cl)cc1N1CCN(Cc2cn([C@@H](Cc3ccccc3)[C@H](Cc3ccccc3)NC(=O)OC3CCCCCC3)nn2)CC1`, the inhibition came to 63%.

`Cc1ccc(Cl)cc1N1CCN(Cc2cn([C@@H](Cc3ccccc3)[C@H](Cc3ccccc3)NC(=O)c3ccco3)nn2)CC1` registered an inhibition of 25%.

Turning to `Cc1ccc(Cl)cc1N1CCN(Cc2cn([C@@H](Cc3ccccc3)[C@H](Cc3ccccc3)NC(=O)OCC3CC3)nn2)CC1`, the inhibition was 69%.

Turning to `Cc1ccc(Cl)cc1N1CCN(Cc2cn([C@@H](Cc3ccccc3)[C@H](Cc3ccccc3)NC(=O)OCC3CCC3)nn2)CC1`, the inhibition turned out to be 75%.

The values above are taken from ChEMBL document CHEMBL1138217, “Rapid discovery and structure-activity profiling of novel inhibitors of human immunodeficiency virus type 1 protease enabled by the copper(I)-catalyzed synthesis of 1,2,3-triazoles and their further functionalization” (J Med Chem, 2006).
